Laboratory results: ChEMBL document CHEMBL4715886, “Microwave-assisted efficient synthesis of pyrazole-fibrate derivatives as stimulators of glucose uptake in skeletal muscle cells” (2021)
Activity calls are given as the source filed them. The calls are words filed in the database; no cut-off is given here.

Key:
[1] = test system: L6; assay: Induction of glucose uptake in rat L6 cells harboring GLUT4-myc assessed as glucose uptake at 500 uM relative to control; type: functional
Summary of the method: (§1)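 L6-GLUT4myc skeletal muscle cells were exposed to the reference agent at 500 µM. Glucose uptake was measured as fold increase and as percent stimulation relative to untreated control.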

[2] = biological target: T1, Solute carrier family 2, facilitated glucose transporter member 4 (Rattus norvegicus) (UniProt P19357); assay: Induction of GLUT4 translocation in rat L6 cells harboring GLUT4-myc assessed as fold change in increase of surface level GLUT4myc at 500 uM after 16 hrs; type: cell-based
T1 sequence (whole entry): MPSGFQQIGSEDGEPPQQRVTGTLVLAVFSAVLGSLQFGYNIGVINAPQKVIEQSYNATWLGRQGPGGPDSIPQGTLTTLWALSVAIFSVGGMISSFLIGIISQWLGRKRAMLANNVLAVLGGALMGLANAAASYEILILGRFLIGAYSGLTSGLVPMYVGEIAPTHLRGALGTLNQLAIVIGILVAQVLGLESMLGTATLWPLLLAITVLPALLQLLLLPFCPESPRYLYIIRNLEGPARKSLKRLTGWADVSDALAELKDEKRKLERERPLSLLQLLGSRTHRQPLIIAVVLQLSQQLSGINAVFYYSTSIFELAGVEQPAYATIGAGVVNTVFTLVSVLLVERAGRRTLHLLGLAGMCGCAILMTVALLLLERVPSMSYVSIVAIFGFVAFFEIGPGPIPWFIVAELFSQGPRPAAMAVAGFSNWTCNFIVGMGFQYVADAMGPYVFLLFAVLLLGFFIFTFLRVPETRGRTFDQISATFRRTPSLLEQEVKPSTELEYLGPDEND
Summary of the method: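 L6-GLUT4myc myotubes were exposed for 16 h, and cell-surface GLUT4myc level was then measured. Experiments were done in triplicate and expressed as mean ± SE, with p relative to the unstimulated control.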

[3] = test system: L6; assay: Induction of glucose uptake in rat L6 cells harboring GLUT4-myc assessed as fold change in glucose uptake at 500 uM; type: functional; summary of the method: as §1
[4] = test system: L6; assay: Induction of glucose uptake in rat L6 cells harboring GLUT4-myc assessed as glucose uptake at 10 uM relative to control; type: functional
Summary of the method: (§2)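 L6-GLUT4myc rat skeletal muscle cells were exposed once to test compound at 10 µM. Glucose uptake was read and reported as fold increase and as percent stimulation over untreated control.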

[5] = biological target: T1, Solute carrier family 2, facilitated glucose transporter member 4 (Rattus norvegicus); assay: Induction of GLUT4 translocation in rat L6 cells harboring GLUT4-myc assessed as increase in surface level GLUT4myc at 10 uM after 16 hrs; type: cell-based
[6] = test system: L6; assay: Induction of glucose uptake in rat L6 cells harboring GLUT4-myc assessed as fold change in glucose uptake at 10 uM; type: functional; summary of the method: as §2

CN(C)C(=N)NC(=N)N [METFORMIN]
Activity [1]: 48%
fold change (FC) [2]: 1.45
fold change (FC) [3]: 1.48

CCOC(=O)C(C)Oc1ccc(-c2nc3c(cnn3-c3ccc(C)c(C)c3)c(=O)[nH]2)cc1 (configuration not stated)
Activity [4]: -17.2%

CCOC(=O)CCCOc1ccc(-c2nc3c(cnn3-c3ccc(C)c(C)c3)c(=O)[nH]2)cc1
Activity [5]: Active
Activity [4]: 54%
fold change (FC) [6]: 1.54

CCOC(=O)C(C)(C)Oc1ccc(-c2nc3c(cnn3-c3ccc(C)c(C)c3)c(=O)[nH]2)cc1
Activity [4]: 12.9%

CCOC(=O)CCCOc1ccc(-c2nc3c(cnn3-c3ccc(OC)cc3)c(=O)[nH]2)cc1
Activity [4]: 10.4%

CCOC(=O)COc1ccc(-c2nc3c(cnn3-c3ccc(F)cc3)c(=O)[nH]2)cc1
Activity [4]: 23.7%

CCOC(=O)CCCOc1ccc(-c2nc3c(cnn3-c3ccccc3)c(=O)[nH]2)cc1
Activity [4]: -8.3%

CCOC(=O)C(C)Oc1ccc(-c2nc3c(cnn3-c3ccc(OC)cc3)c(=O)[nH]2)cc1 (configuration not stated)
Activity [5]: Active
Activity [4]: 34.4%
fold change (FC) [6]: 1.34

CCOC(=O)C(C)(C)Oc1ccc(-c2nc3c(cnn3-c3ccc(F)cc3F)c(=O)[nH]2)cc1
Activity [4]: -12.8%

CCOC(=O)C(C)(C)Oc1ccc(-c2nc3c(cnn3-c3ccc(OC)cc3)c(=O)[nH]2)cc1
Activity [4]: 5%

CCOC(=O)C(C)Oc1ccc(-c2nc3c(cnn3-c3ccccc3)c(=O)[nH]2)cc1 (configuration not stated)
Activity [5]: Active
Activity [4]: 34%
fold change (FC) [6]: 1.34

CCOC(=O)COc1ccc(-c2nc3c(cnn3-c3ccccc3)c(=O)[nH]2)cc1
Activity [4]: -8.6%

CCOC(=O)C(C)(C)Oc1ccc(-c2nc3c(cnn3-c3ccc(F)cc3)c(=O)[nH]2)cc1
Activity [4]: 0.6%

CCOC(=O)COc1ccc(-c2nc3c(cnn3-c3ccc(OC)cc3)c(=O)[nH]2)cc1
Activity [4]: 13.1%

CCOC(=O)C(C)Oc1ccc(-c2nc3c(cnn3-c3ccc(F)cc3F)c(=O)[nH]2)cc1 (configuration not stated)
Activity [4]: -14.7%

CCOC(=O)COc1ccc(-c2nc3c(cnn3-c3ccc(C)c(C)c3)c(=O)[nH]2)cc1
Activity [4]: -16.8%

CCOC(=O)CCCOc1ccc(-c2nc3c(cnn3-c3ccc(F)cc3)c(=O)[nH]2)cc1
Activity [4]: 6.4%

CCOC(=O)C(C)(C)Oc1ccc(-c2nc3c(cnn3-c3ccccc3)c(=O)[nH]2)cc1
Activity [5]: Active
Activity [4]: 34.4%
fold change (FC) [6]: 1.34

CCOC(=O)CCCOc1ccc(-c2nc3c(cnn3-c3ccc(F)cc3F)c(=O)[nH]2)cc1
Activity [4]: 2.9%

CCOC(=O)C(C)Oc1ccc(-c2nc3c(cnn3-c3ccc(F)cc3)c(=O)n2C)cc1 (configuration not stated)
Activity [4]: 2.9%

CCOC(=O)COc1ccc(-c2nc3c(cnn3-c3ccc(F)cc3F)c(=O)[nH]2)cc1
Activity [4]: -1.6%

CCOC(=O)C(C)Oc1ccc(-c2nc3c(cnn3-c3ccc(F)cc3)c(=O)[nH]2)cc1 (configuration not stated)
Activity [4]: 0.6%
